In brackets after ≈: the same amount, converted by molar mass.
Experiments:
[1] = AUC in CD1 neutropenic mouse with bacterial infection in thigh at 10 mg/kg, sc; conditions: plasma
[2] = T>MIC in methicillin-resistant Staphylococcus aureus WIS-1 infected CD1 neutropenic mouse at static dose of 16.1 mg/kg, sc administered every 6 hrs; format: functional; conditions: route subcutaneous
[3] = test system: Enterobacter cloacae; test: Antimicrobial activity against Enterobacter cloacae 2249 by broth dilution method; format: functional
Method in brief: (§1)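 Ceftobiprole MIC determined by CLSI (NCCLS) broth microdilution.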

[4] = T>MIC in Escherichia coli ATCC 25922 infected CD1 neutropenic mouse at 2-log kill dose of 42.4 mg/kg, sc administered every 6 hrs; format: functional; conditions: route subcutaneous
[5] = T>MIC in Staphylococcus aureus ATCC 29213 infected CD1 neutropenic mouse at static dose of 3.78 mg/kg, sc administered every 6 hrs; format: functional; conditions: route subcutaneous
Method in brief: (§2)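 Neutropenic mice (cyclophosphamide i.p. 150 and 100 mg/kg, 4 and 1 days pre-infection) given 0.1 ml thigh inoculum (1:10 dilution of 10^8 CFU/ml), then treated from 2 h post-infection for 24 h with s.c. ceftobiprole medocaril (0.010–160 mg/kg) at varied intervals. Thigh CFU plated from homogenates. Static dose came from a sigmoid Hill model, and T>MIC was estimated from mouse PK and MIC.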

[6] = T>MIC in Escherichia coli ATCC 25922 infected CD1 neutropenic mouse at static dose of 8.25 mg/kg, sc administered every 6 hrs; format: functional; conditions: route subcutaneous
Method in brief: as §2

[7] = T>MIC in Streptococcus pneumoniae ATCC 10813 infected CD1 neutropenic mouse at 2-log kill dose of 0.552 mg/kg, sc administered every 6 hrs; format: functional; conditions: route subcutaneous
[8] = T>MIC in Staphylococcus aureus ATCC 22923 infected CD1 neutropenic mouse at static dose of 2.03 mg/kg, sc administered every 6 hrs; format: functional; conditions: route subcutaneous
Method in brief: as §2

[9] = Cmax in CD1 neutropenic mouse with bacterial infection in thigh at 10 mg/kg, sc; conditions: in vivo
[10] = test system: Staphylococcus aureus; test: Antimicrobial activity against methicillin-resistant Staphylococcus aureus 11888 by broth dilution method; format: functional
Method in brief: (§3)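 Ceftobiprole MIC by broth microdilution per Clinical and Laboratory Standards Institute (formerly NCCLS) methods, using ceftobiprole standard powder.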

[11] = T>MIC in Staphylococcus aureus […] infected CD1 neutropenic mouse at 2-log kill dose of 10.3 mg/kg, sc administered every 6 hrs; format: functional; conditions: route subcutaneous
[12] = T>MIC in methicillin-resistant Staphylococcus aureus 22115 infected CD1 neutropenic mouse at 2-log kill dose of 34.4 mg/kg, sc administered every 6 hrs; format: functional; conditions: route subcutaneous
[13] = Half life in CD1 neutropenic mouse with bacterial infection in thigh at 40 mg/kg, sc; format: ADME, organism-based; design: dose 40 mg/kg, route subcutaneous; conditions: in vivo
Method in brief: (§4)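 Neutropenic thigh-infected mice (cyclophosphamide i.p. 150 mg/kg day −4, 100 mg/kg day −1) given single s.c. ceftobiprole medocaril doses; two groups of three mice per dose bled retro-orbitally at 0.5–6 h, each animal 3–4 times. Total serum drug measured by agar diffusion bioassay with E. coli NIH-J (linear 0.25–256 μg/ml). Cmax, t1/2 and AUC from one-compartment model.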

[14] = T>MIC in Staphylococcus aureus ATCC 33591 infected CD1 neutropenic mouse at static dose of 7.91 mg/kg, sc administered every 6 hrs; format: functional; conditions: route subcutaneous
Method in brief: as §2

[15] = T>MIC in Staphylococcus aureus ATCC Smith infected CD1 neutropenic mouse at 2-log kill dose of 9.60 mg/kg, sc administered every 6 hrs; format: functional; conditions: dose 9.6 mg/kg; route subcutaneous
[16] = T>MIC in methicillin-resistant Staphylococcus aureus 12248 infected CD1 neutropenic mouse at static dose of 29.2 mg/kg, sc administered every 6 hrs; format: functional; conditions: route subcutaneous
[17] = Half life in CD1 neutropenic mouse with bacterial infection in thigh at 160 mg/kg, sc; format: ADME, organism-based; design: dose 160 mg/kg, route subcutaneous; conditions: in vivo
Method in brief: as §4

[18] = T>MIC in methicillin-resistant Staphylococcus aureus 22115 infected CD1 neutropenic mouse at static dose of 16.9 mg/kg, sc administered every 6 hrs; format: functional; conditions: route subcutaneous
[19] = T>MIC in Klebsiella pneumoniae infected CD1 neutropenic mouse at static dose of 6.61 mg/kg, sc administered every 6 hrs; format: functional; conditions: route subcutaneous
Method in brief: as §2

[20] = T>MIC in Pseudomonas aeruginosa ATCC 27853 infected CD1 neutropenic mouse at 2-log kill dose of 110 mg/kg, sc administered every 3 hrs; format: functional; conditions: route subcutaneous
[21] = T>MIC in Enterobacter cloacae 2249 infected CD1 neutropenic mouse at static dose of 22.2 mg/kg, sc administered every 3 hrs; format: functional; conditions: route subcutaneous
Method in brief: as §2

[22] = T>MIC in Streptococcus pneumoniae ATCC 10813 infected CD1 neutropenic mouse at static dose of 0.180 mg/kg, sc administered every 6 hrs; format: functional; conditions: dose 0.18 mg/kg; route subcutaneous
Method in brief: as §2

[23] = T>MIC in methicillin-resistant Staphylococcus aureus WIS-1 infected CD1 neutropenic mouse at 2-log kill dose of 53.9 mg/kg, sc administered every 6 hrs; format: functional; conditions: route subcutaneous
[24] = test system: Streptococcus pneumoniae; test: Antimicrobial activity against Streptococcus pneumoniae CDC 673 by broth dilution method; format: functional
Method in brief: as §3

[25] = T>MIC in Streptococcus pneumoniae CDC 1293 infected CD1 neutropenic mouse at 2-log kill dose of 3.55 mg/kg, sc administered every 6 hrs; format: functional; conditions: route subcutaneous
[26] = T>MIC in Staphylococcus aureus ATCC 29213 infected CD1 neutropenic mouse at 2-log kill dose of 15.4 mg/kg, sc administered every 6 hrs; format: functional; conditions: route subcutaneous
[27] = test system: Klebsiella pneumoniae; test: Antimicrobial activity against Klebsiella pneumoniae ATCC 43816 by broth dilution method; format: functional
Method in brief: as §1

[28] = T>MIC in Streptococcus pneumoniae CDC-145 infected CD1 neutropenic mouse at static dose of 0.956 mg/kg, sc administered every 6 hrs; format: functional; conditions: route subcutaneous
Method in brief: as §2

[29] = Half life in CD1 neutropenic mouse with bacterial infection in thigh at 10 mg/kg, sc; conditions: in vivo
[30] = T>MIC in Staphylococcus aureus ATCC Smith infected CD1 neutropenic mouse at static dose of 4.21 mg/kg, sc administered every 6 hrs; format: functional; conditions: route subcutaneous
Method in brief: as §2

[31] = T>MIC in Pseudomonas aeruginosa ATCC 27853 infected CD1 neutropenic mouse at static dose of 25.2 mg/kg, sc administered every 3 hrs; format: functional; conditions: route subcutaneous
Method in brief: as §2

[32] = AUC in CD1 neutropenic mouse with bacterial infection in thigh at 160 mg/kg, sc; format: ADME, organism-based; design: dose 160 mg/kg, route subcutaneous; conditions: plasma
Method in brief: as §4

[33] = test system: Escherichia coli; test: Antimicrobial activity against Escherichia coli ATCC 25922 by broth dilution method; format: functional
Method in brief: as §1

SMILES: Nc1nc(/C(=N/O)C(=O)N[C@@H]2C(=O)N3C(C(=O)O)=C(/C=C4\CCN([C@@H]5CCNC5)C4=O)CS[C@H]23)ns1 [CEFTOBIPROLE]
- AUC at 10 mg/kg [1]: 5.85 µg·h/mL
- fT>MIC [2]: 25%
- MIC [3]: 2 µg/mL (≈ 3.74 µM)
- fT>MIC [4]: 57.8%
- fT>MIC [5]: 18.9%
- fT>MIC [6]: 41.9%
- fT>MIC [7]: 24.8%
- fT>MIC [8]: 14.1%
- Cmax [9]: 10800 ng/mL
- MIC [10]: 2 µg/mL (≈ 3.74 µM)
- fT>MIC [11]: 26.5%
- fT>MIC [12]: 29.6%
- half-life [13]: 19.8 min
- fT>MIC [14]: 19.1%
- fT>MIC [15]: 25.9%
- fT>MIC [16]: 24.5%
- half-life [17]: 31.7 min
- fT>MIC [18]: 25.4%
- fT>MIC [19]: 41.2%
- fT>MIC [20]: 98.8%
- fT>MIC [21]: 44.6%
- fT>MIC [22]: 19.4%
- fT>MIC [23]: 39.1%
- MIC [24]: 1 µg/mL (≈ 1.87 µM)
- fT>MIC [25]: 18.4%
- fT>MIC [26]: 29.9%
- MIC [27]: 0.06 µg/mL (≈ 0.112 µM)
- fT>MIC [28]: 15.2%
- half-life [29]: 19 min
- fT>MIC [30]: 19.6%
- fT>MIC [31]: 46.7%
- AUC [32]: 213 µg·h/mL
- MIC [33]: 0.06 µg/mL (≈ 0.112 µM)

Source: ChEMBL document CHEMBL1275519, “In vivo pharmacodynamics of ceftobiprole against multiple bacterial pathogens in murine thigh and lung infection models” (Antimicrob Agents Chemother, 2008)
